Measured values published in ChEMBL document CHEMBL4354825, “Design and Synthesis of Basic Selective Estrogen Receptor Degraders for Endocrine Therapy Resistant Breast Cancer” (J Med Chem, 2019).
pIC50: −log10 of the molar value. Activity calls are given as the source filed them. No cut-off for these calls is given here.

Experiments:
[1] = molecular target: T1, Estrogen receptor (Homo sapiens) (UniProt P03372); assay: Inhibition of ERalpha in human MCF7:WS8 cells assessed as increase in degradation of ERalpha incubated for 24 hrs by In-Cell Western assay relative to control; type: cell-based
T1 sequence (whole entry): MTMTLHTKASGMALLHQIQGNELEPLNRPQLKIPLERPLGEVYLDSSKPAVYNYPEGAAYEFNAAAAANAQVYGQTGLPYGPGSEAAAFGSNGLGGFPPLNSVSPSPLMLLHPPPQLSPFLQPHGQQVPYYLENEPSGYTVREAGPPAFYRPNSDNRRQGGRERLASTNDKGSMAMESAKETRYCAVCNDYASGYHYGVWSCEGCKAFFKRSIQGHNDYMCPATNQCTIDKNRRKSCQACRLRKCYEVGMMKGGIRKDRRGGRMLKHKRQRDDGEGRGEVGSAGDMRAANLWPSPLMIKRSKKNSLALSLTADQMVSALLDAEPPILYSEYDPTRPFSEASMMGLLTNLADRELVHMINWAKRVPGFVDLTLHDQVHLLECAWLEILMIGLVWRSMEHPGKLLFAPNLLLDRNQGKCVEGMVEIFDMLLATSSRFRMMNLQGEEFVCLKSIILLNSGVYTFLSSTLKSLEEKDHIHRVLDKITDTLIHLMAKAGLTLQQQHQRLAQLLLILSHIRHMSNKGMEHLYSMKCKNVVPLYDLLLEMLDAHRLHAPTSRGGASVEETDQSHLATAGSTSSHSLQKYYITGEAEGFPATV
In short: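 MCF7:WS8 cells were estrogen-stripped for 2 days and plated at 2.5 × 10^4 per well. After 48 h they were treated for 24 h. ERα was detected by in-cell western (H10 antibody), with signal normalized to CellTag 700.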

[2] = molecular target: T1, Estrogen receptor (Homo sapiens); assay: Induction of degradation of ERalpha in human MCF7:WS8 cells at 10 nM in presence of MG-132 incubated for 24 hrs by Western blot analysis; type: cell-based
Homo sapiens = species: Homo sapiens; assay: Cytotoxicity against human MCF7:WS8 3D spheroid cells assessed as reduction in tumor spheroid size at 10 nM incubated for 14 days
Mus musculus [3] = assay: In vivo degradation of ERalpha in C57BL/6 mouse at 50 mg/kg, po measured after 7 hrs by Western blot analysis; type: functional, organism-based
In short: (§1)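 Female C57BL/6J mice aged 9–12 weeks were dosed at 50 mg/kg p.o. in PEG 400/10% HPCD (1:9 v/v). Regimens were a single dose with sacrifice at 5 h, or 3 daily doses with sacrifice 5 h (n = 5) or 7 h (n = 6) after the last dose. Ovaries and uterus were homogenized, 20 μg protein was run by SDS-PAGE, and the blot was probed for ERα and normalized to β-actin.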

[4] = Half life in C57BL/6 mouse at 5 mg/kg, iv measured upto 24 hrs by LC-MS/MS analysis; type: ADME, organism-based; settings: in vivo
In short: (§2)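 Full PK run by a contract lab. Dosing was 50 mg/kg p.o. in water and 10% SBE-β-CD/PEG-400 (9:1 v/v), and 5 mg/kg i.v. Sampling at 0.25, 0.5, 1, 2, 4, 8 and 24 h (N = 5). Plasma samples were diluted in 50% acetonitrile and quantified by LC-MS/MS against standards serially diluted in 50% acetonitrile. Brain was also sampled after the oral dose.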

[5] = Tmax in CD-1 mouse plasma at 50 mg/kg, po measured upto 24 hrs by LC-MS/MS analysis; settings: in vivo
[6] = AUC extrapolated from the last time point to infinity in CD-1 mouse at 5 mg/kg, iv measured upto 24 hrs by LC-MS/MS analysis; settings: in vivo
[7] = Drug concentration in C57BL/6 mouse brain at 100 mg/kg, po measured after 2 hrs by LC/MS-MS analysis; type: ADME, organism-based; settings: read-out: Drug uptake
In short: (§3)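 PK screen in female C57BL/6 mice (N = 3 per time point). Dosed by gavage at 100 mg/kg in HPβD/PEG-400. Plasma and brain were taken from perfused mice at 30 and 120 min. Quantified by LC-MS/MS in MRM mode, with standard curves in each matrix and a common internal standard. Values are mean and s.d.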

Mus musculus [8] = assay: In vivo degradation of ERalpha in C57BL/6 mouse at 50 mg/kg, po administered for 3 days and measured on day 3 by Western blot analysis; type: functional, organism-based; in short: as §1
T47D [9] = assay: Cytotoxicity against human T47D 3D spheroid cells assessed as reduction in tumor cell viability at 10 nM incubated for 14 days by celltiter-glo 3D cell viability assay
[10] = Cmax in CD-1 mouse plasma at 50 mg/kg, po measured upto 24 hrs by LC-MS/MS analysis; settings: in vivo
Estrogen receptor = molecular target: T2, Estrogen receptor (Homo sapiens, UniProt P03372); assay: Antagonist activity at ERalpha in human MCF7:WS8 cells incubated for 18 hrs by dual luciferase reporter gene assay relative to control; type: cell-based
T2 sequence (P03372 whole entry): T1 sequence (whole entry)
In short: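 MCF7:WS8 cells were estrogen-deprived for 3 days (phenol red-free RPMI, stripped FBS), then plated and grown 24 h. They were co-transfected for 6 h with a 3×vitellogenin ERE-firefly luciferase plasmid and a pRL-TK Renilla plasmid. Compounds were given in competition with 1 nM E2 for 18 h, then dual luciferase was read.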

[11] = molecular target: T1, Estrogen receptor (Homo sapiens); assay: Induction of degradation of ERalpha in human MCF7:WS8 cells at 100 nM in presence of MG-132 incubated for 24 hrs by Western blot analysis; type: cell-based
MCF7:TAM1 = assay: Cytotoxicity against human MCF7:TAM1 3D spheroid cells assessed as reduction in tumor cell viability at 10 nM incubated for 14 days by celltiter-glo 3D cell viability assay
[12] = AUC extrapolated from the last time point to infinity in CD-1 mouse plasma at 50 mg/kg, po measured upto 24 hrs by LC-MS/MS analysis; settings: in vivo
[13] = AUC (0 to infinity) in CD-1 mouse plasma at 50 mg/kg, po measured upto 24 hrs by LC-MS/MS analysis; settings: in vivo
[14] = Tmax in C57BL/6 mouse brain at 50 mg/kg, po measured upto 24 hrs by LC-MS/MS analysis; type: ADME, organism-based; settings: in vivo; in short: as §2
[15] = MRT (0 to infinity) in CD-1 mouse plasma at 50 mg/kg, po measured upto 24 hrs by LC-MS/MS analysis; settings: in vivo
[16] = Plasma concentration in C57BL/6 mouse at 100 mg/kg, po measured after 2 hrs by LC/MS-MS analysis; type: ADME, organism-based; in short: as §3
T47D [17] = assay: Cytotoxicity against human T47D 3D spheroid cells harboring Y537S mutant assessed as reduction in tumor cell viability at 10 nM incubated for 14 days by celltiter-glo 3D cell viability assay
[18] = Oral bioavailability in C57BL/6 mouse at 50 mg/kg measured upto 24 hrs by LC-MS/MS analysis; type: ADME, organism-based; settings: in vivo; in short: as §2

What does the source list for `Cc1cc(F)cc(C)c1C(=O)c1sc2cc(O)ccc2c1Oc1ccc(OC2CN(CCCF)C2)cc1`?
Efficacy [1]: 92%; Activity [2]: inactive; Activity (Homo sapiens): Active; Activity (Mus musculus [3]): Active; t1/2 [4]: 1.68 h; Tmax [5]: 1 h; %AUCextra [6]: 1.52%; concentration at 2 h [7]: 1250 nM; Activity (Mus musculus [8]): Active; Activity (T47D [9]): Active; Cmax [10]: 413 ng/mL; pIC50 (Estrogen receptor): 8.51; Activity [11]: inactive; Activity (MCF7:TAM1): Active; %AUCextra [12]: 26.8%; AUC [13]: 2292 ng·h/mL; Tmax [14]: 1 h; MRT [15]: 6.05 h; concentration at 2 h [16]: 2150 nM; Activity (T47D [17]): Active; F [18]: 21.9%
